ChEMBL document CHEMBL2412964, “Discovery of novel tetrahydro-pyrazolo [4,3-c] pyridines for the treatment of neuropathic pain: synthesis and neuropharmacology” (Eur J Med Chem, 2013)

Tests used:
[1] = organism: Mus musculus; assay: Neurotoxicity in Swiss albino mouse assessed as minimal motor impairment after 0.5 hrs by rotarod test; format: toxicity, organism-based; conditions: in vivo
How it was run: (§1)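 Mice, either sex, 20-25 g, dosed at 30, 100 and 300 mg/kg. Minimal motor impairment was scored on the rotarod at 0.5 and 4.0 h. Value reported is the minimum dose showing the effect in half or more of three mice per group.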

[2] = system: Rattus norvegicus; assay: Antinociceptive activity in Wistar rat chronic constriction injury model assessed as reversal of mechanical allodynia at 100 mg/kg, ip after 120 mins (reference value: 5.3 +/- 0.5%); format: functional; conditions: route intraperitoneal
[3] = system: Rattus norvegicus; assay: Antinociceptive activity in Wistar rat partial sciatic nerve ligation model assessed as reversal of tactile allodynia at 100 mg/kg, ip after 120 mins relative to control; format: functional; conditions: route intraperitoneal
[4] = system: Rattus norvegicus; assay: Antinociceptive activity in Wistar rat chronic constriction injury model assessed as reversal of cold allodynia at 100 mg/kg, ip after 30 mins (reference value: 0.6 +/- 2.7%); format: functional; conditions: route intraperitoneal
[5] = system: Rattus norvegicus; assay: Antinociceptive activity in Wistar rat partial sciatic nerve ligation model assessed as reversal of tactile allodynia at 100 mg/kg, ip after 30 mins (reference value: 7.7 +/- 0.7%); format: functional; conditions: route intraperitoneal
[6] = system: Rattus norvegicus; assay: Antinociceptive activity in Wistar rat partial sciatic nerve ligation model assessed as reversal of cold allodynia at 100 mg/kg, ip after 120 mins (reference value: 1.5 +/- 0.5%); format: functional; conditions: route intraperitoneal
[7] = system: Rattus norvegicus; assay: Antinociceptive activity in Wistar rat chronic constriction injury model assessed as reversal of mechanical allodynia at 100 mg/kg, ip after 60 mins (reference value: 4.9 +/- 1.0%); format: functional; conditions: route intraperitoneal
[8] = system: Rattus norvegicus; assay: Antinociceptive activity in Wistar rat chronic constriction injury model assessed as reversal of tactile allodynia at 100 mg/kg, ip after 120 mins (reference value: 4.1 +/- 2.1%); format: functional; conditions: route intraperitoneal
[9] = system: Rattus norvegicus; assay: Antinociceptive activity in Wistar rat partial sciatic nerve ligation model assessed as reversal of mechanical allodynia at 100 mg/kg, ip after 120 mins (reference value: 2.9 +/- 0.3%); format: functional; conditions: route intraperitoneal
[10] = organism: Mus musculus; assay: Neurotoxicity in Swiss albino mouse assessed as minimal motor impairment after 4 hrs by rotarod test; format: toxicity, organism-based; conditions: in vivo; how it was run: as §1
[11] = system: Rattus norvegicus; assay: Antinociceptive activity in Wistar rat chronic constriction injury model assessed as reversal of spontaneous pain response at 100 mg/kg, ip after 60 mins (reference value: 4.6 +/- 0.6%); format: functional; conditions: route intraperitoneal
[12] = system: Rattus norvegicus; assay: Antinociceptive activity in Wistar rat partial sciatic nerve ligation model assessed as reversal of mechanical allodynia at 100 mg/kg, ip after 30 mins (reference value: 2.9 +/- 0.3%); format: functional; conditions: route intraperitoneal
[13] = system: Mus musculus; assay: Antinociceptive activity in Swiss albino mouse assessed as inhibition of acetic acid-induced writhing at 100 mg/kg administered 30 mins prior to acetic acid-challenge measured for 30 mins relative to control; format: functional
How it was run: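 Swiss albino mice (20–25 g, either sex); writhing induced by i.p. 0.1 mL of 2.0% v/v acetic acid given half an hour after test compound dosing.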

[14] = system: Rattus norvegicus; assay: Antinociceptive activity in Wistar rat partial sciatic nerve ligation model assessed as reversal of spontaneous pain response at 100 mg/kg, ip after 30 mins (reference value: 3.2 +/- 0.3%); format: functional; conditions: route intraperitoneal
[15] = system: Rattus norvegicus; assay: Antinociceptive activity in Wistar rat partial sciatic nerve ligation model assessed as reversal of spontaneous pain response at 100 mg/kg, ip after 60 mins (reference value: 2.9 +/- 0.3%); format: functional; conditions: route intraperitoneal
[16] = system: Rattus norvegicus; assay: Antinociceptive activity in Wistar rat partial sciatic nerve ligation model assessed as reversal of cold allodynia at 100 mg/kg, ip after 30 mins (reference value: 4.1 +/- 1.0%); format: functional; conditions: route intraperitoneal
[17] = system: Rattus norvegicus; assay: Antinociceptive activity in Wistar rat partial sciatic nerve ligation model assessed as reversal of cold allodynia at 100 mg/kg, ip after 60 mins (reference value: 2.5 +/- 0.3%); format: functional; conditions: route intraperitoneal
[18] = system: Rattus norvegicus; assay: Antinociceptive activity in Wistar rat chronic constriction injury model assessed as reversal of cold allodynia at 100 mg/kg, ip after 60 mins (reference value: 6.3 +/- 1.9%); format: functional; conditions: route intraperitoneal
[19] = system: Rattus norvegicus; assay: Antinociceptive activity in Wistar rat chronic constriction injury model assessed as reversal of mechanical allodynia at 100 mg/kg, ip after 30 mins (reference value: 4.7 +/- 2.1%); format: functional; conditions: route intraperitoneal
[20] = system: Rattus norvegicus; assay: Antinociceptive activity in Wistar rat chronic constriction injury model assessed as reversal of tactile allodynia at 100 mg/kg, ip after 30 mins (reference value: 3.4 +/- 0.8%); format: functional; conditions: route intraperitoneal
[21] = system: Rattus norvegicus; assay: Antinociceptive activity in Wistar rat chronic constriction injury model assessed as reversal of spontaneous pain response at 100 mg/kg, ip after 30 mins (reference value: 8.9 +/- 4.6%); format: functional; conditions: route intraperitoneal
[22] = system: Mus musculus; assay: Antinociceptive activity in Swiss albino mouse assessed as inhibition of formalin-induced flinching at 100 mg/kg administered 30 mins prior to test measured up to 5 mins relative to control; format: functional
[23] = system: Rattus norvegicus; assay: Antinociceptive activity in Wistar rat chronic constriction injury model assessed as reversal of tactile allodynia at 100 mg/kg, ip after 60 mins (reference value: 1.3 +/- 0.3%); format: functional; conditions: route intraperitoneal
[24] = system: Rattus norvegicus; assay: Antinociceptive activity in Wistar rat chronic constriction injury model assessed as reversal of spontaneous pain response at 100 mg/kg, ip after 120 mins (reference value: 4.5 +/- 0.2%); format: functional; conditions: route intraperitoneal
[25] = system: Mus musculus; assay: Antinociceptive activity in Swiss albino mouse assessed as inhibition of formalin-induced flinching at 100 mg/kg administered 30 mins prior to test measured for 10 to 30 mins relative to control; format: functional
[26] = system: Rattus norvegicus; assay: Antinociceptive activity in Wistar rat chronic constriction injury model assessed as reversal of cold allodynia at 100 mg/kg, ip after 120 mins (reference value: 5.4 +/- 1.9%); format: functional; conditions: route intraperitoneal
[27] = system: Rattus norvegicus; assay: Antinociceptive activity in Wistar rat partial sciatic nerve ligation model assessed as reversal of spontaneous pain response at 100 mg/kg, ip after 120 mins (reference value: 1.2 +/- 0.1%); format: functional; conditions: route intraperitoneal
[28] = system: Rattus norvegicus; assay: Antinociceptive activity in Wistar rat partial sciatic nerve ligation model assessed as reversal of mechanical allodynia at 100 mg/kg, ip after 60 mins (reference value: 2.8 +/- 0.3%); format: functional; conditions: route intraperitoneal
[29] = system: Rattus norvegicus; assay: Antinociceptive activity in Wistar rat partial sciatic nerve ligation model assessed as reversal of tactile allodynia at 100 mg/kg, ip after 60 mins (reference value: 12.5 +/- 1.2%); format: functional; conditions: route intraperitoneal
[30] = system: Mus musculus; assay: Neurotoxicity in Swiss albino mouse assessed as minimal motor impairment at 300 mg/kg after 4 hrs by rotarod test; format: toxicity, organism-based; set-up: dose 300 mg/kg; conditions: in vivo
How it was run: (§2)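 Swiss albino mice of either sex, 20-25 g, dosed at 30, 100 and 300 mg/kg, three per group. Minimal motor impairment scored by rotarod at 0.5 and 4.0 h after dosing. Reported value is the lowest dose giving impairment in half or more of the mice.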

[31] = system: Mus musculus; assay: Neurotoxicity in Swiss albino mouse assessed as minimal motor impairment at 300 mg/kg after 0.5 hrs by rotarod test; format: toxicity, organism-based; set-up: dose 300 mg/kg; conditions: in vivo; how it was run: as §2
[32] = system: Mus musculus; assay: Antinociceptive activity in Swiss albino mouse assessed as inhibition of formalin-induced flinching at 5 mg/kg administered 30 mins prior to test measured up to 5 mins relative to control; format: functional
[33] = system: Mus musculus; assay: Antinociceptive activity in Swiss albino mouse assessed as inhibition of formalin-induced flinching at 5 mg/kg administered 30 mins prior to test measured for 10 to 30 mins relative to control; format: functional
[34] = system: Mus musculus; assay: Antinociceptive activity in Swiss albino mouse assessed as inhibition of acetic acid-induced writhing at 5 mg/kg administered 30 mins prior to acetic acid-challenge measured for 30 mins relative to control; format: functional

In the case of `CCN1CCc2c(c(C)nn2C(=O)Nc2ccc(C)cc2C)C1`, the MLD [1] was 300 mg/kg, the Activity [2] was 65% and the Activity [3] was 30.2%. For the same compound, the Activity [4] was 54.4%, the Activity [5] was 53.3% and the Activity [6] was 38.7%. For the same compound, the Activity [7] was 57.5%, the Activity [8] was 66.1% and the Activity [9] was 18.7%. It also gave an MLD [10] of 300 mg/kg, an Activity [11] of 67.5% and an Activity [12] of 63.3%. The inhibition in vivo at 100 mg/kg [13] was 56.1%, the Activity [14] was 40.7% and the Activity [15] was 34.4%. The Activity [16] was 60.4%, the Activity [17] was 14.3% and the Activity [18] was 37.3%. For the same compound, the Activity [19] was 70.8%, the Activity [20] was 17.2% and the Activity [21] was 72.9%. For the same compound, the inhibition in vivo at 100 mg/kg [22] was 7%, the Activity [23] was 56.6% and the Activity [24] was 64.4%. For the same compound, the inhibition in vivo at 100 mg/kg [25] was 16.3%, the Activity [26] was 41.8% and the Activity [27] was 5.9%. For the same compound, the Activity [28] was 50.5% and the Activity [29] was 41.9%.
`COc1ccc2c(c1)c(CC(=O)O)c(C)n2C(=O)c1ccc(Cl)cc1` [INDOMETHACIN] was tested, and the Activity [30] was “Non-toxic”, the Activity [31] was “Non-toxic” and the inhibition in vivo at 5 mg/kg [32] was 4.7%. It also gave an inhibition in vivo at 5 mg/kg [33] of 72.1% and an inhibition in vivo at 5 mg/kg [34] of 96.1%.
